Assay results published in publication PMC7688529 (British Journal of Clinical Pharmacology, 2020).
Like-named read-outs stand apart in the source and are kept apart here.

Tests used:
[1] = type: in vivo, human; conditions: for Ratio of geometric means (treatment A/B; 90% CI) of AUC0‐t / Ratio of geometric means (treatment A/B; 90% CI) of AUC0‐∞ / Ratio of geometric means (treatment A/B; 90% CI) of Cmax: FDC‐2 vs free combination (EU‐sourced tadalafil); for CVw of AUC0‐t / CVw of AUC0‐∞ / CVw of Cmax: FDC‐2 vs free combination, intrasubject coefficient of variation; for Cmax: Treatment A FDC (FDC‐2, 10 mg/40 mg), single dose, fasted, healthy subjects; for Cmax / half-life / AUC: geometric mean (95% CI)
Outline: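 Healthy subjects randomized to A/B or B/A. Single oral dose: 10 mg/40 mg FDC, or macitentan 10 mg plus 2 × 20 mg EU-sourced tadalafil. Fasted ≥10 h pre- to 4 h post-dose. Blood (K3EDTA) from predose to 216 h; spun ~1500 g, 10 min, 4 ± 2°C; stored ≤ −75°C, light-protected. LC-MS/MS with isotope-labelled standards. Geometric mean ratios (90% CI) and CVw from mixed-effects model.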

[2] = type: in vivo, human; conditions: for CVw of AUC0‐t / CVw of AUC0‐∞ / CVw of Cmax: intrasubject coefficient of variation; for Tmax: median (range)
Outline: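 Healthy subjects; randomized crossover; single oral fasted dose of the 10 mg/40 mg macitentan/tadalafil FDC vs a free combination with US-sourced tadalafil; evaluated per group. Fluids withheld 1 h pre- to 1 h post-dose; observation 216–288 h. Macitentan/ACT-132577 by LC-MS/MS after acetonitrile/ethanol protein precipitation; tadalafil by LC-MS/MS after tert-butyl methyl ether extraction. Geometric mean ratios with 90% CI and intrasubject variability from a mixed-effects model.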

[3] = Stability in human plasma samples; type: physicochemical
[4] = Study AC‐077‐101: safety and tolerability evaluation; type: in vivo, human; conditions: both studies AC‐077‐101 and AC‐077‐103; administered as FDC product or as a free combination
[5] = Treatment B free combination (EU‐sourced tadalafil), median (range)
[6] = human, plasma, oral, t1/2, Treatment A FDC (FDC‐2)
[7] = human, plasma, oral, t1/2, Treatment B free combination (EU‐sourced tadalafil)
[8] = Group 1, FDC‐1 vs free combination (US‐sourced tadalafil)
[9] = Group 1, FDC‐1 vs free combination
[10] = Group 2, FDC‐2 vs free combination (US‐sourced tadalafil)
[11] = Group 2, FDC‐2 vs free combination
[12] = human, plasma, oral, Group 1, Treatment A FDC‐1 (macitentan/tadalafil 10 mg/40 mg), single dose, fasted, healthy subjects, geometric mean (95% CI)
[13] = human, plasma, oral, Group 2, Treatment B free combination (US‐sourced tadalafil), geometric mean (95% CI)
[14] = human, plasma, oral, t1/2, Group 1, Treatment B free combination (US‐sourced tadalafil), geometric mean (95% CI)
[15] = human, plasma, oral, t1/2, Group 2, Treatment A FDC‐2, geometric mean (95% CI)
[16] = human, plasma, oral, t1/2, Group 2, Treatment B free combination (US‐sourced tadalafil), geometric mean (95% CI)
[17] = human, plasma, oral, tmax, Group 1, Treatment A FDC‐1
[18] = human, plasma, oral, tmax, Group 1, Treatment B free combination (US‐sourced tadalafil)
[19] = human, plasma, oral, tmax, Group 2, Treatment A FDC‐2
[20] = human, plasma, oral, tmax, Group 2, Treatment B free combination (US‐sourced tadalafil)
[21] = human, plasma, oral, t1/2, Group 1, Treatment A FDC‐1, geometric mean (95% CI)

Structure (SMILES): NS(=O)(=O)Nc1ncnc(OCCOc2ncc(Br)cn2)c1-c1ccc(Br)cc1 [ACT‐132577]
- Ratio of geometric means (treatment A/B; 90% CI) of AUC0‐t [1]: 0.9970 (0.9651, 1.0300)
- Ratio of geometric means (treatment A/B; 90% CI) of AUC0‐∞ [1]: 0.9936 (0.9619, 1.0264)
- Ratio of geometric means (treatment A/B; 90% CI) of Cmax [1]: 1.0198 (0.9819, 1.0591)
- CVw of AUC0‐t [1]: 7.93%
- CVw of AUC0‐∞ [1]: 7.91%
- CVw of Cmax [1]: 9.24%
- Tmax [1, 5]: 48.00 (24.0–72.1) h
- Tmax ([1]; human, plasma, oral): 48 h
- Cmax ([1]; human, plasma, oral): 163 ng/mL
- half-life [1, 6]: 2960 min
- half-life [1, 7]: 3020 min
- Geometric means ratio (treatment A/B; 90% CI) of AUC0‐t [2, 8]: 0.9826(0.9550, 1.0110)
- Geometric means ratio (treatment A/B; 90% CI) of AUC0‐∞ [2, 8]: 0.9836(0.9572, 1.0107)
- Geometric means ratio (treatment A/B; 90% CI) of Cmax [2, 8]: 0.9935 (0.9616, 1.0264)
- CVw of AUC0‐t [2, 9]: 9.03%
- CVw of AUC0‐∞ [2, 9]: 8.61%
- CVw of Cmax [2, 9]: 10.32%
- AUC higher after FDC‐2 than after free combination ([2]; Group 2): ~9%
- Cmax higher after FDC‐2 than after free combination ([2]; Group 2): approximately 10%
- Geometric means ratio (treatment A/B; 90% CI) of AUC0‐t [2, 10]: 1.0925 (1.0545, 1.1319)
- Geometric means ratio (treatment A/B; 90% CI) of AUC0‐∞ [2, 10]: 1.0884 (1.0502, 1.1281)
- Geometric means ratio (treatment A/B; 90% CI) of Cmax [2, 10]: 1.0983 (1.0470, 1.1520)
- CVw of AUC0‐t [2, 11]: 11.20%
- CVw of AUC0‐∞ [2, 11]: 11.31%
- CVw of Cmax [2, 11]: 15.15%
- Cmax [2, 12]: 158 ng/mL
- Cmax [2, 13]: 150 ng/mL
- half-life [2, 14]: 2910 min
- half-life [2, 15]: 3030 min
- half-life [2, 16]: 3020 min
- Tmax [2, 17]: 48 h
- Tmax [2, 18]: 48 h
- Tmax [2, 19]: 48 h
- Tmax [2, 20]: 48 h
- stability in plasma samples at room‐temperature [3]: at least 3 days
- stability in plasma samples, freeze/thaw cycles [3]: at least 3 freeze/thaw cycles
- stability in plasma samples, storage at −20°C [3]: ≥ 36 months

Structure (SMILES): CN1CC(=O)N2[C@H](c3ccc4c(c3)OCO4)c3[nH]c4ccccc4c3C[C@@H]2C1=O [Tadalafil, tadalafil]
- Ratio of geometric means (treatment A/B; 90% CI) of AUC0‐t [1]: 1.0040 (0.9584, 1.0517)
- Ratio of geometric means (treatment A/B; 90% CI) of AUC0‐∞ [1]: 1.0047 (0.9591, 1.0525)
- Ratio of geometric means (treatment A/B; 90% CI) of Cmax [1]: 0.9015 (0.8413, 0.9661)
- CVw of AUC0‐t [1]: 11.35%
- CVw of AUC0‐∞ [1]: 11.34%
- CVw of Cmax [1]: 16.96%
- Tmax [1, 5]: 1.75 (1.0–5.0) h
- Cmax ([1]; human, plasma, oral): 539 ng/mL
- half-life [1, 6]: 1400 min
- half-life [1, 7]: 1360 min
- Tmax ([1]; human, plasma, oral, tmax, Treatment A FDC (FDC‐2), median (range)): 2 h
- tolerability [4]: well tolerated
- lower bound of the 90% CI of the geometric mean ratio of Cmax ([2]; FDC‐1 vs free combination, bioequivalence limits 0.8000–1.2500): 0.7167
- AUC lower after FDC‐1 than after free combination ([2]; Group 1): ~8%
- Cmax lower after FDC‐1 than after free combination ([2]; Group 1): approximately 24%
- Geometric means ratio (treatment A/B; 90% CI) of AUC0‐t [2, 8]: 0.9151 (0.8687, 0.9639)
- Geometric means ratio (treatment A/B; 90% CI) of AUC0‐∞ [2, 8]: 0.9172 (0.8707, 0.9662)
- Geometric means ratio (treatment A/B; 90% CI) of Cmax [2, 8]: 0.7588 (0.7167, 0.8034)
- CVw of AUC0‐t [2, 9]: 16.71%
- CVw of AUC0‐∞ [2, 9]: 16.70%
- CVw of Cmax [2, 9]: 18.38%
- t1/2 ([2]; Group 1, Treatment B free combination (US‐sourced tadalafil), geometric mean (95% CI)): 18.066 (16.472, 19.815) h
- Tmax ([2]; Group 1, Treatment B free combination (US‐sourced tadalafil)): 3.00 (1.0–5.0) h
- Geometric means ratio (treatment A/B; 90% CI) of AUC0‐t [2, 10]: 0.9764 (0.9293, 1.0259)
- Geometric means ratio (treatment A/B; 90% CI) of AUC0‐∞ [2, 10]: 0.9765 (0.9293, 1.0260)
- Geometric means ratio (treatment A/B; 90% CI) of Cmax [2, 10]: 0.9576 (0.9063, 1.0118)
- CVw of AUC0‐t [2, 11]: 16.01%
- CVw of AUC0‐∞ [2, 11]: 16.02%
- CVw of Cmax [2, 11]: 17.86%
- Cmax [2, 12]: 385 ng/mL
- Cmax [2, 13]: 490 ng/mL
- half-life [2, 21]: 1100 min
- half-life [2, 15]: 1090 min
- half-life [2, 16]: 1110 min
- Tmax [2, 17]: 4 h
- Tmax [2, 18]: ~3 h
- Tmax [2, 19]: 3 h
- Tmax [2, 20]: 3 h
- stability in plasma samples at room‐temperature [3]: at least 6 hours
- stability in plasma samples, freeze/thaw cycles [3]: ≥ 3 freeze/thaw cycles

Structure (SMILES): CCCNS(=O)(=O)Nc1ncnc(OCCOc2ncc(Br)cn2)c1-c1ccc(Br)cc1 [Macitentan, macitentan]
- Ratio of geometric means (treatment A/B; 90% CI) of AUC0‐t [1]: 1.0038 (0.9677, 1.0413)
- Ratio of geometric means (treatment A/B; 90% CI) of AUC0‐∞ [1]: 1.0015 (0.9675, 1.0367)
- Ratio of geometric means (treatment A/B; 90% CI) of Cmax [1]: 1.0608 (1.0014, 1.1238)
- CVw of AUC0‐t [1]: 8.94%
- CVw of AUC0‐∞ [1]: 8.42%
- CVw of Cmax [1]: 14.10%
- Tmax [1, 5]: 9.00 (4.2–24.0) h
- Tmax ([1]; human, plasma, oral): 9 h
- AUC ([1]; human, plasma, oral, AUC0‐t, Treatment A FDC (FDC‐2)): 5810 ng·h/mL
- AUC ([1]; human, plasma, oral, AUC0‐t, Treatment B free combination (EU‐sourced tadalafil)): 5790 ng·h/mL
- AUC ([1]; human, plasma, oral, AUC0‐∞, Treatment A FDC (FDC‐2)): 5890 ng·h/mL
- AUC ([1]; human, plasma, oral, AUC0‐∞, Treatment B free combination (EU‐sourced tadalafil)): 5880 ng·h/mL
- Cmax ([1]; human, plasma, oral): 175 ng/mL
- half-life [1, 6]: 969 min
- half-life [1, 7]: 966 min
- tolerability [4]: well tolerated
- Geometric means ratio (treatment A/B; 90% CI) of AUC0‐t [2, 8]: 0.9815 (0.9527, 1.0113)
- Geometric means ratio (treatment A/B; 90% CI) of AUC0‐∞ [2, 8]: 0.9818 (0.9537, 1.0109)
- Geometric means ratio (treatment A/B; 90% CI) of Cmax [2, 8]: 1.0045 (0.9631, 1.0478)
- CVw of AUC0‐t [2, 9]: 9.54%
- CVw of AUC0‐∞ [2, 9]: 9.31%
- CVw of Cmax [2, 9]: 13.50%
- AUC higher after FDC‐2 than after free combination ([2]; Group 2): approximately 10%
- Cmax higher after FDC‐2 than after free combination ([2]; Group 2): approximately 19%
- Geometric means ratio (treatment A/B; 90% CI) of AUC0‐t [2, 10]: 1.1014 (1.0652, 1.1389)
- Geometric means ratio (treatment A/B; 90% CI) of AUC0‐∞ [2, 10]: 1.0981 (1.0641, 1.1332)
- Geometric means ratio (treatment A/B; 90% CI) of Cmax [2, 10]: 1.1901 (1.1374, 1.2451)
- CVw of AUC0‐t [2, 11]: 10.80%
- CVw of AUC0‐∞ [2, 11]: 10.16%
- CVw of Cmax [2, 11]: 14.64%
- AUC ([2]; human, plasma, oral, AUC0‐t, Group 1, Treatment A FDC‐1, geometric mean (95% CI)): 4320 ng·h/mL
- AUC ([2]; human, plasma, oral, AUC0‐t, Group 1, Treatment B free combination (US‐sourced tadalafil), geometric mean (95% CI)): 4400 ng·h/mL
- AUC ([2]; human, plasma, oral, AUC0‐t, Group 2, Treatment A FDC‐2, geometric mean (95% CI)): 4740 ng·h/mL
- AUC ([2]; human, plasma, oral, AUC0‐t, Group 2, Treatment B free combination (US‐sourced tadalafil), geometric mean (95% CI)): 4300 ng·h/mL
- AUC ([2]; human, plasma, oral, AUC0‐∞, Group 1, Treatment A FDC‐1, geometric mean (95% CI)): 4430 ng·h/mL
- AUC ([2]; human, plasma, oral, AUC0‐∞, Group 1, Treatment B free combination (US‐sourced tadalafil), geometric mean (95% CI)): 4510 ng·h/mL
- AUC ([2]; human, plasma, oral, AUC0‐∞, Group 2, Treatment A FDC‐2, geometric mean (95% CI)): 4830 ng·h/mL
- AUC ([2]; human, plasma, oral, AUC0‐∞, Group 2, Treatment B free combination (US‐sourced tadalafil), geometric mean (95% CI)): 4390 ng·h/mL
- Cmax [2, 12]: 169 ng/mL
- Cmax [2, 13]: 163 ng/mL
- half-life [2, 21]: 829 min
- half-life [2, 14]: 837 min
- half-life [2, 15]: 828 min
- half-life [2, 16]: 865 min
- Tmax [2, 17]: 9 h
- Tmax [2, 18]: 9 h
- Tmax [2, 19]: 9 h
- Tmax [2, 20]: 9 h
- stability in plasma samples at room‐temperature [3]: at least 3 days
- stability in plasma samples, freeze/thaw cycles [3]: at least 3 freeze/thaw cycles
- stability in plasma samples, storage at −20°C [3]: ≥ 36 months
